Experimental data published in ChEMBL document CHEMBL2407075, “Sulphonamido-quinoxalines: search for anticancer agent” (Eur J Med Chem, 2013).

Legend:
Type in all cases: functional
T47D = assay: Growth inhibition of human T47D cells assessed as cell growth at 10^-4 M after 48 hrs by sulforhodamine B assay; conditions: read-out: Activity
TK-10 = assay: Growth inhibition of human TK10 cells assessed as cell growth at 10^-4 M after 48 hrs by sulforhodamine B assay; conditions: TK-10, 48 h, read-out: Activity
CAKI-1 = assay: Growth inhibition of human CAKI-1 cells assessed as cell growth at 10^-4 M after 48 hrs by sulforhodamine B assay; conditions: CAKI-1, 48 h, read-out: Activity
Outline: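 Five-dose NCI-60 run (0.01, 0.1, 1, 10 and 100 µM, as 10-fold dilutions from a DMSO stock made at 400× the top final level). Cells were grown in RPMI 1640 with 5% FBS and 2 mM glutamine and plated for 24 h. They were then exposed for 48 h at 37 °C and 5% CO2. TCA fixation was followed by SRB staining with A515 read-out. Percent growth was taken relative to time-zero and control plates.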

OVCAR-4 = assay: Growth inhibition of human OVCAR4 cells assessed as cell growth at 10^-4 M after 48 hrs by sulforhodamine B assay; conditions: OVCAR-4, 48 h, read-out: Activity
SNB-19 = assay: Growth inhibition of human SNB19 cells assessed as cell growth at 10^-4 M after 48 hrs by sulforhodamine B assay; conditions: SNB-19, 48 h, read-out: Activity
HOP-92 = assay: Growth inhibition of human HOP92 cells assessed as cell growth at 10^-4 M after 48 hrs by sulforhodamine B assay; conditions: HOP-92, 48 h, read-out: Activity
Outline: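 Five-dose screen at NCI. Cells in RPMI 1640 with 5% FBS and 2 mM L-glutamine, seeded at 5000–40,000 cells/well and grown 24 h at 37 °C, 5% CO2 before dosing, with time-zero plates TCA-fixed. Drug diluted from DMSO stock to 0.01, 0.1, 1, 10 and 100 µM final, 48 h. Cells fixed with cold TCA (10% final), stained with 0.4% SRB and read at 515 nm. Percent growth from Tz, control and test absorbances; GI50, TGI and LC50 from dose-response curves.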

NCI-H226 [1] = assay: Growth inhibition of human NCI-H226 cells assessed as cell growth at 10^-5 M after 48 hrs by sulforhodamine B assay; conditions: NCI-H226, 48 h, read-out: Activity
HL-60(TB) [2] = assay: Growth inhibition of human HL-60(TB) cells assessed as cell growth at 10^-5 M after 48 hrs by sulforhodamine B assay; conditions: HL-60, 48 h, read-out: Activity
Outline: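 HL-60(TB) suspension cells were treated 48 h at 37 °C within the five-dose series (0.01–100 µM), fixed with 16% final TCA and SRB-stained, read at 515 nm. Percentage growth at each concentration = (Ti−Tz)/(C−Tz)×100, or (Ti−Tz)/Tz×100 when Ti<Tz, with time-zero (Tz) and untreated control (C) plates.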

M14 [3] = assay: Growth inhibition of human M14 cells assessed as cell growth at 10^-6 M after 48 hrs by sulforhodamine B assay; conditions: M14, 48 h, read-out: Activity
U-251 = assay: Growth inhibition of human U251 cells assessed as cell growth at 10^-6 M after 48 hrs by sulforhodamine B assay; conditions: U-251, 48 h, read-out: Activity
NCI-H522 [4] = assay: Growth inhibition of human NCI-H522 cells assessed as cell growth at 10^-6 M after 48 hrs by sulforhodamine B assay; conditions: NCI-H522, 48 h, read-out: Activity
PC-3 = assay: Growth inhibition of human PC3 cells assessed as cell growth at 10^-7 M after 48 hrs by sulforhodamine B assay; conditions: PC-3, 48 h, read-out: Activity
UO-31 = assay: Growth inhibition of human UO31 cells assessed as cell growth at 10^-7 M after 48 hrs by sulforhodamine B assay; conditions: UO-31, 48 h, read-out: Activity
NCI-H226 [5] = assay: Growth inhibition of human NCI-H226 cells assessed as cell growth at 10^-7 M after 48 hrs by sulforhodamine B assay; conditions: NCI-H226, 48 h, read-out: Activity
UACC-257 = assay: Growth inhibition of human UACC257 cells assessed as cell growth at 10^-8 M after 48 hrs by sulforhodamine B assay; conditions: UACC-257, 48 h, read-out: Activity
MDA-MB-435 = assay: Growth inhibition of human MDA-MB-435 cells assessed as cell growth at 10^-8 M after 48 hrs by sulforhodamine B assay; conditions: MDA-MB-435, 48 h, read-out: Activity
M14 [6] = assay: Growth inhibition of human M14 cells assessed as cell growth at 10^-8 M after 48 hrs by sulforhodamine B assay; conditions: M14, 48 h, read-out: Activity
SF-295 = assay: Growth inhibition of human SF295 cells assessed as cell growth at 10^-8 M after 48 hrs by sulforhodamine B assay; conditions: SF-295, 48 h, read-out: Activity
NCI-H460 = assay: Growth inhibition of human NCI-H460 cells assessed as cell growth at 10^-8 M after 48 hrs by sulforhodamine B assay; conditions: NCI-H460, 48 h, read-out: Activity
RXF 393 = assay: Growth inhibition of human RXF393 cells after 48 hrs by sulforhodamine B assay; conditions: RXF 393, 48 h; for CC50: read-out: LC50 (the source's name)
Outline: (§1)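 Adherent cells in RPMI 1640 with 5% FBS and 2 mM L-glutamine were plated at 5000–40,000 cells/well and grown 24 h. Five concentrations (0.01–100 µM, DMSO stock) were added for 48 h at 37 °C. Cells were fixed with cold TCA (10% final) and stained with SRB, read at 515 nm. GI50 came from log concentration–growth curves against time-zero and control plates.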

A498 = assay: Growth inhibition of human A498 cells after 48 hrs by sulforhodamine B assay; conditions: A498, 48 h; for CC50: read-out: LC50 (the source's name); outline: as §1
OVCAR-3 = assay: Growth inhibition of human OVCAR3 cells after 48 hrs by sulforhodamine B assay; conditions: OVCAR-3, 48 h; for CC50: read-out: LC50 (the source's name); outline: as §1
IGROV-1 = assay: Growth inhibition of human IGROV1 cells after 48 hrs by sulforhodamine B assay; conditions: IGROV-1, 48 h; for CC50: read-out: LC50 (the source's name); outline: as §1
SF-539 = assay: Growth inhibition of human SF539 cells after 48 hrs by sulforhodamine B assay; conditions: SF-539, 48 h; for CC50: read-out: LC50 (the source's name); outline: as §1
NCI-H522 [7] = assay: Growth inhibition of human NCI-H522 cells after 48 hrs by sulforhodamine B assay; conditions: NCI-H522, 48 h; for CC50: read-out: LC50 (the source's name); outline: as §1
HL-60(TB) [8] = assay: Growth inhibition of human HL-60(TB) cells after 48 hrs by sulforhodamine B assay; conditions: HL-60, 48 h; for CC50: read-out: LC50 (the source's name)
Outline: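 Leukemia suspension cells in RPMI 1640 with 5% FBS and 2 mM L-glutamine were plated at 5000–40,000 cells/well and grown 24 h. Five concentrations (0.01–100 µM) were given for 48 h at 37 °C. Settled cells were fixed with 80% TCA (16% final) and SRB-stained, read at 515 nm. GI50 came from dose–response curves against time-zero and control plates.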

Row | Compound | growth at 100 µM (T47D) | growth at 100 µM (TK-10) | growth at 100 µM (CAKI-1) | growth at 100 µM (OVCAR-4) | growth at 100 µM (SNB-19) | growth at 100 µM (HOP-92) | growth at 10 µM (NCI-H226 [1]) | growth at 10 µM (HL-60(TB) [2]) | growth at 1 µM (M14 [3]) | growth at 1 µM (U-251) | growth at 1 µM (NCI-H522 [4]) | growth at 0.1 µM (PC-3) | growth at 0.1 µM (UO-31) | growth at 0.1 µM (NCI-H226 [5]) | growth at 0.01 µM (UACC-257) | growth at 0.01 µM (MDA-MB-435) | growth at 0.01 µM (M14 [6]) | growth at 0.01 µM (SF-295) | growth at 0.01 µM (NCI-H460) | CC50 (RXF 393) | further results
1 | O=S(=O)(Nc1ccccn1)c1ccc2nc(-c3ccccc3)c(-c3ccccc3)nc2c1 | -1% | 54% | 73% | 21% | 62% | 1% | -35% | -30% | 98% | 84% | 74% | 93% | 88% | 95% | 96% | 99% | 96% | 86% | 104% | > 100 µM | GI50 (RXF 393): 2.14 µM; GI50 (A498): 1.67 µM; CC50 (A498): > 100 µM; GI50 (OVCAR-3): 2.17 µM; CC50 (OVCAR-3): > 100 µM; TGI (IGROV-1): > 100 µM; CC50 (IGROV-1): > 100 µM; TGI (SF-539): > 100 µM; CC50 (SF-539): > 100 µM; GI50 (NCI-H522 [7]): 1.6 µM; CC50 (NCI-H522 [7]): > 100 µM; GI50 (HL-60(TB) [8]): 1.71 µM; CC50 (HL-60(TB) [8]): > 100 µM
2 | O=S(=O)(Nc1ccc(Cl)cc1)c1ccc2nc(-c3ccccc3)c(-c3ccccc3)nc2c1 | 37% | 86% | 65% | 52% | 83% | 32% | -29% | -32% | 94% | 87% | 88% | 92% | 89% | 99% | 94% | 97% | 95% | 92% | 101% | > 100 µM | CC50 (A498): > 100 µM; CC50 (OVCAR-3): > 100 µM; TGI (IGROV-1): > 100 µM; CC50 (IGROV-1): > 100 µM; TGI (SF-539): > 100 µM; CC50 (SF-539): > 100 µM; CC50 (NCI-H522 [7]): > 100 µM; GI50 (HL-60(TB) [8]): 2.09 µM; CC50 (HL-60(TB) [8]): > 100 µM
